These results are taken from PMC7134359 (Nature, 2020).

Several values for one entry are separate records, joined by “and”; a condition that tells them apart may be missing. Identical values can stand only once. Like-named read-outs stand apart in the source and are kept apart here.

One data set has as its target hMT1 (Homo sapiens, UniProt P48039). As to the kind of experiment: GloSensor cAMP assay. The following applies: for hMT1 Schild slope: Schild analysis, antagonism of melatonin, cAMP. The class given is cell-based. (Changes in cAMP serve as a functional read-out for many G protein-coupled receptors.)
A further data set addresses T1, hMT2 (Homo sapiens, UniProt P49286).
T1 sequence (P49286 1-362): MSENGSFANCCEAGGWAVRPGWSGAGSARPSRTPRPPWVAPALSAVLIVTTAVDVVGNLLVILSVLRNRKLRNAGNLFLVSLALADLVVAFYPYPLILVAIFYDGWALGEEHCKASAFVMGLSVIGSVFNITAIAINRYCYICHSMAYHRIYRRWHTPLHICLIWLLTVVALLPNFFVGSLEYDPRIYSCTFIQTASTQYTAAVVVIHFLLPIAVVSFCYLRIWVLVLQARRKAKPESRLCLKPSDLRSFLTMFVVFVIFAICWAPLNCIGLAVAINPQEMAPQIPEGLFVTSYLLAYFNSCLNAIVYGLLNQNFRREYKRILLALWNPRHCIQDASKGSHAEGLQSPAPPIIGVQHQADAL
Nature of the data set: cell-based. In kind it is cell-based. The conditions noted are these: for hMT2 Schild slope: Schild analysis, antagonism of melatonin.

Data set [1] can be described thus: Plasma pharmacokinetics and brain distribution. In kind it is in vivo. The following applies: male, C57BL/6, mouse, iv, 2 mg/kg; for Kp at 30 min: brain and plasma; for AUC / Cmax / Vd / clearance / half-life: plasma. In outline:
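Male C57BL/6 mice (nine) got a single 2 mg/kg IV dose in 5% N-methyl pyrrolidone, 5% Solutol HS-15, 90% saline. Retro-orbital blood (~60 μL, three mice per time point, light isoflurane) was taken at 0.08–24 hr and plasma stored at -70°C. Brains were collected at 0.5, 4 and 24 hr and homogenized in ice-cold PBS pH 7.4 at three times brain weight.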

Data set [2] addresses T2, mMT1 (Mus musculus, UniProt Q61184). Nature of the data set: GloSensor cAMP assay. In kind it is cell-based. The conditions noted are these: for Emax: HEK293, read-out: mMT1 Emax. The gist of the method:
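HEK293T cells in DMEM with 10% dialyzed FBS were co-transfected with a mouse MT1 or MT2 (de-Tango-ized) construct plus GloSensor DNA (8 μg each). Next day, cells were seeded at 20,000/well in DMEM with 1% dialyzed FBS for 24 h, then switched to HBSS, 20 mM HEPES pH 7.4, 0.1% BSA. Inhibition of isoproterenol-stimulated cAMP was read by luminescence.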

In data set [3] the target is T2, mMT1. Nature of the data set: 2-[125I]-iodomelatonin competition binding, CHO cell membranes. The conditions noted are these: read-out: KD mMT1.
Data set [4] has as its system C3H/HeN mice (WT, MT1KO, MT2KO). As to the kind of experiment: Re-entrainment. In kind it is in vivo, mouse.
The test system is the same in data set [5]. The conditions noted are these: cited from earlier work.
The test system is the same in data set [6]. Nature of the data set: Phase shift of circadian running wheel activity onset in constant dark. The class given is in vivo. The following applies: CT 10; 0.9 μg/mouse (about 0.03 mg/Kg).
[7] abbreviates: hMT1 pEC50, inhibition of isoproterenol-stimulated cAMP, HEK cells, agonist.
Where [8] appears, read: hMT2 pEC50, inhibition of isoproterenol-stimulated cAMP, HEK cells, agonist.
Where [9] appears, read: hMT1 pEC50 (Inverse), inverse agonist, isoproterenol-stimulated cAMP, HEK cells.
Where [10] appears, read: pEC50 MT1 (IA), inverse agonist, as summarised in PK table.
[11] abbreviates: hMT2 pEC50 (Inverse), inverse agonist, isoproterenol-stimulated cAMP, HEK cells.
[12] abbreviates: MT2 activity, none detectable up to, cAMP assay.

T2 sequence (Q61184 whole entry): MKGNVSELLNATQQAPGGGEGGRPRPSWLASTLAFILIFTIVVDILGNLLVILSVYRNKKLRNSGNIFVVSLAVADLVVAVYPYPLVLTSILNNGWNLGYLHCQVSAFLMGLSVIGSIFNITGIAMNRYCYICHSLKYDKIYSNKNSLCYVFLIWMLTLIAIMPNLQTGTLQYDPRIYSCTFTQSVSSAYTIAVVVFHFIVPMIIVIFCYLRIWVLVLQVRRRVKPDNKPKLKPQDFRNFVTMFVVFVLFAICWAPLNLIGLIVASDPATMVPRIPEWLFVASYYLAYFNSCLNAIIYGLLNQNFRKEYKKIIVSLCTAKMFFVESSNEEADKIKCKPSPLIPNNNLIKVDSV
hMT1, sequence (P48039 whole entry): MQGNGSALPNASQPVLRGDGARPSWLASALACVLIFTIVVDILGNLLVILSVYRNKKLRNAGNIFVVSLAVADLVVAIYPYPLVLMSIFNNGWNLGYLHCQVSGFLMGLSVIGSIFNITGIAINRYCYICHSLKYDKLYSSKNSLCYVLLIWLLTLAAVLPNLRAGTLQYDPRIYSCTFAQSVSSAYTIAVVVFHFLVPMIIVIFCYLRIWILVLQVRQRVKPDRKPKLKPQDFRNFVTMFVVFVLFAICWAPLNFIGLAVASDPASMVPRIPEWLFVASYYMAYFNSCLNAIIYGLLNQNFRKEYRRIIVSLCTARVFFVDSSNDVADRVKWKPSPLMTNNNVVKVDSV

The term EC50 denotes the concentration at which the effect is half-maximal. Low readings indicate an effect from little substance, high ones a need for much substance. By Kp is commonly meant the ratio of the level in a tissue or fluid to that in plasma or blood. A word on the AUC: it is the area under the concentration-time curve, a measure of exposure. A high value points to high exposure. Broadly, the Cmax is the highest concentration seen after dosing. A word on the Vd: it is the apparent volume that relates the amount in the body to the concentration in plasma or blood. As usually defined, the clearance is the rate of elimination divided by the concentration. A low value points to inefficient removal. One may read the half-life as the time in which the quantity being followed falls by half. Turning to `COc1ccc(Br)c(CNc2cccnc2)c1` [ZINC128734226], at hMT1 (setting [7]), the EC50 was 158 nM. Further, at hMT2 (setting [8]), the response was half-maximal at 6.31 nM (EC50). In data set [1], this compound displayed a Kp at 30 min of 1.58, an exposure (AUC) of 282 ng·h/mL, a Cmax of 1920 ng/mL and a Vd of 1.11 L/kg. In data set [1], the clearance came to 118 mL/min/kg and the half-life is 17.4 min.
Take `COc1ccc(CN(C(=O)c2ccccc2F)c2ccncc2)cc1` [ZINC151192780]: the “selectivity for MT2 over MT1” value at hMT2 (cAMP) is reported as 89 fold.
As a reminder, the Emax is the size of the effect at its maximum, as opposed to the concentration needed. For `CC(C)c1ccc(CNc2cccc(-c3nnc[nH]3)c2)cc1` [ZINC157673384], the figures for the Kb at hMT1 and on hMT2 were 12.6 nM and 200 nM, respectively. In addition, the Emax was 47% at hMT1 (HEK293, read-out: hMT1 % Emax (Inverse)); -47 ± 12% on hMT1 (HEK293, read-out: hMT1 Emax); 153% on hMT2 (HEK293, read-out: hMT2 % Emax (Inverse)); -153 ± 14% on hMT2 (HEK293, read-out: hMT2 Emax); -49 ± 3% at mMT1 [2]. Further, the “hMT1 Schild slope” value at hMT1 is on record as 0.80 ± 0.04. Besides, the EC50 is 20.9 nM at hMT1 (setting [9]); 20 nM on hMT1 (setting [10]); 661 nM at hMT2 (setting [11]); 631 nM on hMT2 (pEC50 MT2 (IA), inverse agonist, as summarised in PK table); 100 nM at mMT1 [2]. The “hMT2 Schild slope” value on hMT2 (cAMP) turned out to be 1.0 ± 0.1. The same compound came in with a Kp at 30 min in data set [1] of 1.43. In addition, the AUC in data set [1] amounted to 564 ng·h/mL. In data set [1], the Cmax amounted to 1300 ng/mL. The compound further displayed a Vd in data set [1] of 1.38 L/kg. In addition, in data set [1], the clearance was 58.5 mL/min/kg. In data set [1], this compound had a half-life of 19.2 min.
With `CN(Cc1ccncc1)c1ccnc(Cl)c1` [ZINC223593565], the Emax was 86% at hMT1 (HEK293, read-out: hMT1 % Emax) and 58% at hMT2 (HEK293, read-out: hMT2 % Emax). For the same compound, the EC50 on hMT1 (setting [7]) is 398 nM; at hMT2 (setting [8]), 355 nM.
The Kd is the free concentration of one partner at which half of the binding sites on the other are occupied at equilibrium, for simple one-to-one binding. Regarding `COc1ccc2[nH]c(I)c(CCNC(C)=O)c2c1` [2-[^125I]-iodomelatonin, 2-[^125I]-Iodomelatonin], the values for the Kd on mMT1 [3] (GTP buffer) and at mMT1 [3] (control buffer) were 0.201 nM and 0.087 nM, respectively.
Consider `Cc1cc(=O)n2ccn(CCc3ccc4c(c3)OC(F)(F)O4)c2n1` [ZINC664088238], for which, at hMT1 (setting [7]), the EC50 was greater than 10000 nM.
At hMT2 (setting [12]), `COc1cccc2c1CCN(C(=O)c1ccc(F)nc1)C2` [ZINC182731037] displayed a 50% effective concentration (EC50) greater than 30000 nM.
With `CC(=O)NCCc1c(Cc2ccccc2)[nH]c2ccccc12` [luzindole], the effect on re-entrainment result in data set [4] (300 μg/mouse) is on record as “decelerates re-entrainment”.
For `COc1ccc(CN(C(=O)[C@H]2C[C@@H]2C)c2ccncc2)cc1` [ZINC151209032], the Emax at hMT1 (HEK293, read-out: hMT1 % Emax) was 88%. At hMT1 (setting [7]), this compound showed a concentration giving a half-maximal response (EC50) of 2000 nM. Further, the “melatonin receptor type selectivity (grouping)” value on hMT1 (hMT1 versus hMT2, cAMP assays) was “MT1-selective”.
In the case of `Cc1nc(-c2cccc(NCc3ccccc3Cl)c2)n[nH]1` [ZINC37781618], the EC50 at hMT1 (hMT1 pEC50 (inactive analog), tested at concentrations up to 30μM) is greater than 31600 nM; at hMT2 (hMT2 pEC50 (inactive analog), tested at concentrations up to 30μM), greater than 31600 nM.
Consider `COC(=O)c1ccc(CSc2nnc(C3CC3)[nH]2)s1` [ZINC159050207], for which the Emax on hMT1 (HEK293, read-out: hMT1 % Emax) was 99%; on hMT2 (HEK293, read-out: hMT2 % Emax), 83%. The concentration for a half-maximal effect (EC50) was 1 nM on hMT1 (setting [7]) and 2 nM at hMT2 (setting [8]).
Take `COc1ccc(CN(C(=O)c2scc(C)c2Cl)c2ccncc2)cc1` [ZINC485552623]: the EC50 at hMT1 (setting [7]) is greater than 10000 nM.
For the compound `COc1ccc2[nH]cc(CCNC(C)=O)c2c1` [melatonin], the “ED50 (phase advance)” value in data set [5] is recorded as 0.72 μg/mouse. In addition, the effect on re-entrainment entry in data set [4] (30 μg/mouse) is “accelerates re-entrainment”.
On hMT2 (setting [12]), `COc1ccc(CN(C)C(=O)c2cccc(OC(F)F)c2)cc1O` [ZINC353044322] returned an EC50 greater than 30000 nM.
Take `Clc1ccc(CNc2cccc(-c3nnc[nH]3)c2)c(Br)c1` [ZINC555417447]: the “hMT1 Schild slope” value at hMT1 came out at 0.98 ± 0.03. Moreover, on hMT1 (setting [9]), the EC50 is 40.7 nM and 39.8 nM. Also, a half-maximal response on hMT1 (setting [10]) (EC50) required 39.8 nM. In addition, the “hMT2 Schild slope” value at hMT2 (cAMP) is on record as 1.3 ± 0.4. At hMT2 (setting [11]), this compound registered a concentration giving a half-maximal response (EC50) of 2000 nM. Further, at mMT1 [2], the EC50 was 63.1 nM and the Emax is -56 ± 5%. In data set [1], this compound displayed a Kp at 30 min of 3.03, an AUC of 494 ng·h/mL, a Cmax of 1950 ng/mL and a Vd of 1.11 L/kg. In data set [1], the clearance was found to be 67.1 mL/min/kg and the half-life was 16.2 min. The “advance of the onset of activity” value in data set [6] is recorded as “approximately 1 hour”.
